From ChEMBL document CHEMBL2157975 (Bioorg Med Chem Lett, 2012)

Tests used:
[1] = Metabolic stability in mouse hepatic microsomes assessed as compound remaining at 60 mins; assay type: ADME; conditions: liver microsomes, read-out: Stability
In short: (§1)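 Test compound incubated with liver microsomes, human or mouse according to the line (the text also calls these liver homogenates). Read-out was the percentage of parent compound remaining after 60 min.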

Plasma = assay: Plasma protein binding in mouse; assay type: ADME, cell-free
[2] = target: T1, Apelin receptor (Homo sapiens) (UniProt P35414); assay: Antagonist activity at APJ receptor assessed as inhibition of apelin13-induced cAMP accumulation; assay type: functional
T1 sequence (whole entry): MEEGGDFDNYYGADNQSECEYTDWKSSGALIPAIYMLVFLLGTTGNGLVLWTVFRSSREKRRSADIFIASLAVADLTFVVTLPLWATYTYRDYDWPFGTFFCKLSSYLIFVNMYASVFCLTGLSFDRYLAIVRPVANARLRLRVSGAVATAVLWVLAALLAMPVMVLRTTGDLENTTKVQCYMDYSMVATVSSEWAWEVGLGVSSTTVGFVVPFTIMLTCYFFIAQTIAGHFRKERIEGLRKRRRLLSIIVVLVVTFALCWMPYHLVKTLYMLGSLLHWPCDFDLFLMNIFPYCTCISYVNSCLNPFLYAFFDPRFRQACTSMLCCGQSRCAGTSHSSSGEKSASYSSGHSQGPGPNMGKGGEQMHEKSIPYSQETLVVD

[3] = target: Kappa-type opioid receptor (Homo sapiens) (UniProt P41145); assay: Binding affinity to kappa-opioid receptor at 10 uM
Sequence of Kappa-type opioid receptor (Homo sapiens) (P41145 whole entry): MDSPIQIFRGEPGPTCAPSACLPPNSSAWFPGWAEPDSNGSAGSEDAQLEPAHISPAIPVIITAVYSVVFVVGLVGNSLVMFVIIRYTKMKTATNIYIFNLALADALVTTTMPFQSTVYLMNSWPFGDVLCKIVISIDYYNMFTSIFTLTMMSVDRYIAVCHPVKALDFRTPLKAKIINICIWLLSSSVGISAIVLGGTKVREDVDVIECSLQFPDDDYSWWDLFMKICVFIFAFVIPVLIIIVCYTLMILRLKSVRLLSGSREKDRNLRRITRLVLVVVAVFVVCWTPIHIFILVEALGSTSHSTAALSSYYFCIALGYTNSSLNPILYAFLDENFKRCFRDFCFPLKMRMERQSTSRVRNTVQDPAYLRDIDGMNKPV

[4] = Metabolic stability in human hepatic microsomes assessed as compound remaining at 60 mins; assay type: ADME; conditions: liver microsomes, read-out: Stability; in short: as §1
[5] = target: T2, Type-1 angiotensin II receptor (Homo sapiens, UniProt P30556); assay: Inhibition of AT1 receptor
T2 sequence (P30556 whole entry): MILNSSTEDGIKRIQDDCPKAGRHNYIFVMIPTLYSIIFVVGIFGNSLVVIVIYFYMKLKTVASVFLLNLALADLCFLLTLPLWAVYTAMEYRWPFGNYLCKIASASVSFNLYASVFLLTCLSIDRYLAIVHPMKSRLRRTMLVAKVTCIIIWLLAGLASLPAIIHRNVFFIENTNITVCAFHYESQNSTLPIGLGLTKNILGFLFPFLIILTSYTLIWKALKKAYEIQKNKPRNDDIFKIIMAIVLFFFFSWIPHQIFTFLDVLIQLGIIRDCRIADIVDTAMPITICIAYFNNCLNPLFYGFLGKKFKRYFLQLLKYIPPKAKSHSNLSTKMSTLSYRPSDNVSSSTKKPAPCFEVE

[6] = Metabolic stability in plasma; assay type: ADME, cell-free
[7] = Binding affinity to benzodiazepinone receptor at 10 uM
Hepatocyte = assay: Cytotoxicity against human hepatocytes; assay type: cell-based

O=C(Oc1coc(CSc2ncccn2)cc1=O)c1ccc([N+](=O)[O-])cc1
remaining at 1 h [1]: 4.9%
PPB (Plasma): 99.1%
inhibition [2]: Dose-dependent effect
Activity [3]: < 50%
remaining at 1 h [4]: 4.2%
IC50 [5]: > 79 µM
Stability [6]: 42.2%
Activity [7]: < 70%
Activity (Hepatocyte): > 50 µM
